Data published in ChEMBL document CHEMBL4261483, “Synthesis and biological evaluation of memantine nitrates as a potential treatment for neurodegenerative diseases” (Medchemcomm, 2017).
Activity calls are given as the source filed them. The rule behind the calls is not given here.

Experiments:
Aorta [1] = assay: Vasodilating activity in Sprague-Dawley rat aortic ring precontracted with phenylephrine in absence of endothelium; type: functional, tissue-based; details: for EC50: Rattus norvegicus, Sprague-Dawley, Aorta
[2] = system: Cerebellar granule neurone; assay: Neuroprotective activity against glutamate-induced excitotoxicity in mouse primary cerebellar granule neurons assessed as increase in cell viability at 1 uM preincubated for 2 hrs followed by glutamate challenge measured after 24 hrs by MTT assay; type: functional
Aorta [3] = assay: Vasodilating activity in Sprague-Dawley rat aortic ring precontracted with phenylephrine in presence of endothelium; type: functional, tissue-based; details: for EC50: Rattus norvegicus, Sprague-Dawley, Aorta
[4] = system: Cerebellar granule neurone; assay: Neuroprotective activity against glutamate-induced excitotoxicity in mouse primary cerebellar granule neurons assessed as increase in cell viability preincubated for 2 hrs followed by glutamate challenge measured after 24 hrs by MTT assay; type: functional
[5] = system: Cerebellar granule neurone; assay: Cytotoxicity against mouse primary cerebellar granule neurons assessed as decrease in cell viability at 100 uM after 24 hrs by MTT assay
Cortical neurone [6] = assay: Neuroprotective activity against glutamate-induced neuronal damage in rat cortical neurons assessed as decrease in formation of peroxynitrite preincubated for 2 hrs followed by glutamate challenge measured after 12 hrs by DHR123 dye-based fluorescence assay; type: functional, cell-based
In short: (§1)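 Cortical neurons pretreated 2 h with compound, then exposed to 200 μM glutamate for 12 h in its presence. Probes added for a further 30 min: H2DCF-DA 5 μM (H2O2), HPF 10 μM (·OH), DHE 5 μM (superoxide), DAF-FM 5 μM (NO), DHR123 10 μM (peroxynitrite). Intracellular fluorescence measured.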

Cortical neurone [7] = assay: Neuroprotective activity against glutamate-induced neuronal damage in rat cortical neurons assessed as decrease in formation of hydroxy radicals preincubated for 2 hrs followed by glutamate challenge measured after 12 hrs by HPF dye-based fluorescence assay; type: functional, cell-based; in short: as §1
Cortical neurone [8] = assay: Neuroprotective activity in rat cortical neurons assessed as inhibition of glutamate-induced decrease in mitochondrial membrane potential at 5 to 45 uM preincubated for 2 hrs followed by glutamate challenge measured after 12 hrs by JC1 staining-based fluorescence assay; type: functional, cell-based
In short: (§2)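 Cortical neurons given compound for 2 h, then 200 μM glutamate for 12 h without compound removal. Fluorescence read at 488 nm excitation with dual emission at 529/590 nm.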

Cortical neurone [9] = assay: Neuroprotective activity against glutamate-induced neuronal damage in rat cortical neurons assessed as decrease in intracellular calcium influx at 15 uM preincubated for 5 min followed by glutamate challenge measured over 280 secs by Fluo-3/AM dye-based fluorescence assay; type: functional, cell-based
In short: (§3)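 Cortical neurons loaded with Fluo-3/AM (5 μM) for 30 min at 37 °C, then held in HBSS for 30 min at room temperature. Dye washed out, compound applied for 5 min, and cells imaged with a 20× objective to follow calcium influx.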

Cortical neurone [10] = assay: Neuroprotective activity against glutamate-induced neuronal damage in rat cortical neurons assessed as increase in cell viability preincubated for 2 hrs followed by glutamate challenge measured after 24 hrs by […]/propidium iodide staining-based inverted fluorescence microscopic method; type: functional
In short: (§4)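 Rat primary cortical neurons given compound for 2 h, then 200 μM glutamate for 24 h in its presence. Viability by FDA/PI double staining, with live cells green (FDA) and dead cells red (PI), scored from fluorescence images. Memantine 5 μM used as positive control.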

Cortical neurone [11] = assay: Neuroprotective activity against glutamate-induced neuronal damage in rat cortical neurons assessed as increase in cell viability preincubated for 2 hrs followed by glutamate challenge measured after 24 hrs by MTT assay; type: functional, cell-based
In short: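 Rat primary cortical neurons treated with compound for 2 h, then exposed to 200 μM glutamate for another 24 h without compound removal. Viability by MTT assay. Memantine 5 μM served as positive control.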

Cortical neurone [12] = assay: Neuroprotective activity against glutamate-induced neuronal damage in rat cortical neurons assessed as decrease in formation of nitric oxide preincubated for 2 hrs followed by glutamate challenge measured after 12 hrs by DAF-FM dye-based fluorescence assay; type: functional, cell-based; in short: as §1
Cortical neurone [13] = assay: Neuroprotective activity against glutamate-induced neuronal damage in rat cortical neurons assessed as decrease in H2O2 formation preincubated for 2 hrs followed by glutamate challenge measured after 12 hrs by H2DCF-DA dye-based fluorescence assay; type: functional, cell-based; in short: as §1
Cortical neurone [14] = assay: Neuroprotective activity against glutamate-induced neuronal damage in rat cortical neurons assessed as decrease in formation of superoxide anions preincubated for 2 hrs followed by glutamate challenge measured after 12 hrs by DHE dye-based fluorescence assay; type: functional, cell-based; in short: as §1
[15] = system: Cerebellar granule neurone; assay: Neuroprotective activity against glutamate-induced excitotoxicity in mouse primary cerebellar granule neurons assessed as increase in cell viability up to 10 uM preincubated for 2 hrs followed by glutamate challenge measured after 24 hrs by MTT assay; type: functional
Cortical neurone [16] = assay: Neuroprotective activity against glutamate-induced neuronal damage in rat cortical neurons assessed as decrease in formation of nitric oxide at 5 uM preincubated for 2 hrs followed by glutamate challenge measured after 12 hrs by DAF-FM dye-based fluorescence assay; type: functional, cell-based; in short: as §1
Cortical neurone [17] = assay: Neuroprotective activity against glutamate-induced neuronal damage in rat cortical neurons assessed as decrease in formation of superoxide anions at 5 uM preincubated for 2 hrs followed by glutamate challenge measured after 12 hrs by DHE dye-based fluorescence assay; type: functional, cell-based; in short: as §1
Cortical neurone [18] = assay: Neuroprotective activity against glutamate-induced neuronal damage in rat cortical neurons assessed as increase in cell viability at 5 uM preincubated for 2 hrs followed by glutamate challenge measured after 24 hrs by […]/propidium iodide staining-based inverted fluorescence microscopic method; type: functional; in short: as §4
Cortical neurone [19] = assay: Neuroprotective activity against glutamate-induced neuronal damage in rat cortical neurons assessed as decrease in formation of peroxynitrite at 5 uM preincubated for 2 hrs followed by glutamate challenge measured after 12 hrs by DHR123 dye-based fluorescence assay; type: functional, cell-based; in short: as §1
Cortical neurone [20] = assay: Neuroprotective activity against glutamate-induced neuronal damage in rat cortical neurons assessed as decrease in H2O2 formation at 5 uM preincubated for 2 hrs followed by glutamate challenge measured after 12 hrs by H2DCF-DA dye-based fluorescence assay; type: functional, cell-based; in short: as §1
Cortical neurone [21] = assay: Neuroprotective activity against glutamate-induced neuronal damage in rat cortical neurons assessed as decrease in formation of hydroxy radicals at 5 uM preincubated for 2 hrs followed by glutamate challenge measured after 12 hrs by HPF dye-based fluorescence assay; type: functional, cell-based; in short: as §1
Cortical neurone [22] = assay: Neuroprotective activity against glutamate-induced neuronal damage in rat cortical neurons assessed as decrease in intracellular calcium influx at 5 uM preincubated for 5 min followed by glutamate challenge measured over 280 secs by Fluo-3/AM dye-based fluorescence assay; type: functional, cell-based; in short: as §3
Cortical neurone [23] = assay: Neuroprotective activity in rat cortical neurons assessed as inhibition of glutamate-induced decrease in mitochondrial membrane potential at 5 uM preincubated for 2 hrs followed by glutamate challenge measured after 12 hrs by JC1 staining-based fluorescence assay; type: functional, cell-based; in short: as §2

| EC50 (Aorta [1]) [µM] | EC50 (Aorta [3]) [µM] | SMILES | Emax (Aorta [1]) [%] | Activity [2] | Emax (Aorta [3]) [%] | EC50 [4] [µM] | Activity [5] | Activity [15] | further results |
| --- | --- | --- | --- | --- | --- | --- | --- | --- | --- |
| 146 | – | CCC12CC3CC(N)(C1)CC(O[N+](=O)[O-])(C3)C2 (stereo unspecified) | 42 | Active | 39.5 | 15.4 | – | – | – |
| 26.9 | 24.4 | CCC12CC3CC(N)(C1)CC(CCCO[N+](=O)[O-])(C3)C2 (stereo unspecified) | 89.8 | Active | 95 | 35.2 | Toxic | – | – |
| 50.6 | 46.4 | CCC12CC3CC(N)(C1)CC(CO[N+](=O)[O-])(C3)C2 (stereo unspecified) | 98.2 | Active | 101 | 10.7 | – | – | Activity (Cortical neurone [6]): Dose-dependent effect; Activity (Cortical neurone [7]): Dose-dependent effect; inhibition (Cortical neurone [8]): Active; Activity (Cortical neurone [9]): Active; Activity (Cortical neurone [10]): Dose-dependent effect; Activity (Cortical neurone [11]): Dose-dependent effect; Activity (Cortical neurone [12]): Dose-dependent effect; Activity (Cortical neurone [13]): Dose-dependent effect; Activity (Cortical neurone [14]): Dose-dependent effect |
| – | – | CCC12CC3CC(N)(C1)CC(CC(C)O[N+](=O)[O-])(C3)C2 (stereo unspecified) | – | – | – | 58.4 | Toxic | Active | – |
| – | – | CCC12CC3CC(N)(C1)CC(CC(C)CO[N+](=O)[O-])(C3)C2 (stereo unspecified) | – | – | – | 55.2 | Toxic | Active | – |
| – | – | CC12CC3CC(N)(C1)CC(CCCO[N+](=O)[O-])(C3)C2 (stereo unspecified) | – | – | – | 39.8 | Toxic | Active | – |
| – | – | CC12CC3CC(N)(C1)CC(O[N+](=O)[O-])(C3)C2 (stereo unspecified) | – | – | – | 24.6 | – | Active | – |
| – | – | CC12CC3CC(N)(C1)CC(CO[N+](=O)[O-])(C3)C2 (stereo unspecified) | – | – | – | 25.2 | – | Active | – |
| – | – | CC12CC3CC(C)(C1)CC(N)(C3)C2 [MEMANTINE] | – | Active | – | 2.48 | – | – | Activity (Cortical neurone [16]): Active; Activity (Cortical neurone [17]): Active; Activity (Cortical neurone [18]): Active; Activity (Cortical neurone [19]): Active; Activity (Cortical neurone [20]): Active; Activity (Cortical neurone [21]): Active; Activity (Cortical neurone [22]): Active; inhibition (Cortical neurone [23]): Active |
| 34.4 | 24.6 | NC12CC3CC(CCCO[N+](=O)[O-])(C1)CC(CCCO[N+](=O)[O-])(C3)C2 | 95.4 | Active | 97.7 | 39.8 | Toxic | – | – |
| 62.8 | 55 | NC12CC3CC(CO[N+](=O)[O-])(C1)CC(CO[N+](=O)[O-])(C3)C2 | 90.5 | Active | 96.8 | 18.9 | – | – | – |
| – | – | CCCC12CC3CC(N)(C1)CC(CO[N+](=O)[O-])(C3)C2 (stereo unspecified) | – | – | – | 38.1 | Toxic | Active | – |
| 94.8 | – | CCCC12CC3CC(N)(C1)CC(O[N+](=O)[O-])(C3)C2 (stereo unspecified) | 61.7 | Active | 52 | 17.1 | – | – | – |
| – | – | CC(CC12CC3CC(N)(C1)CC(CC(C)O[N+](=O)[O-])(C3)C2)O[N+](=O)[O-] (stereo unspecified) | – | – | – | 43 | Toxic | Active | – |
| – | – | CCCC12CC3CC(N)(C1)CC(CCCO[N+](=O)[O-])(C3)C2 (stereo unspecified) | – | – | – | 57.6 | Toxic | Active | – |
| 36.5 | 32 | CC(CO[N+](=O)[O-])CC12CC3CC(N)(C1)CC(CC(C)CO[N+](=O)[O-])(C3)C2 (stereo unspecified) | 95.8 | Active | 100 | 53.2 | Toxic | – | – |
| 57.1 | 36 | NC12CC3CC(CCO[N+](=O)[O-])(C1)CC(CCO[N+](=O)[O-])(C3)C2 | 99.4 | – | 102 | 25.9 | Toxic | Active | – |
